Among the data in ChEMBL document CHEMBL1122613, “A water-soluble cholesteryl-containing trisgalactoside: synthesis, properties, and use in directing lipid-containing particles to the liver” (J Med Chem, 1984) are Activity values, retold here.

The test system of data set [1] is Rattus norvegicus. Description: Amount of [125I]- remaining in blood 10 min after administration of 0.65 nmol of compound/ug of [125I]- LDL protein in rats preinjected with Gal-N-Ac 110 mg. The class given is ADME, organism-based. The settings on record: in vivo. In outline: (§1)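 110 mg 2-acetamido-2-deoxygalacto- or -glucopyranose was injected iv 1 min before the 125I-LDL, which had been preincubated 10 min at room temperature with compound (13 μg per 20 μg LDL-protein). Rats were pentobarbital-anesthetized males. Blood was taken at 10 min, and the liver was perfused with Ca2+-free Hanks and excised. Samples were γ-counted; blood totals assume 4 mL serum/100 g body weight; values are % injected dose.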

The species entered for data set [2] is Rattus norvegicus. In words: Amount of 14C remaining in blood 120 min after injection of 0 mol of [14C]- sucrose containing liposomes with compound. Format: ADME, organism-based. Conditions: 2 h.
For data set [3], the species on record is Rattus norvegicus. In words: Amount of 14C remaining in blood 120 min after injection of 0.1 mol of [14C]- sucrose containing liposomes with compound. Format: ADME, organism-based. Conditions: 2 h.
Data set [4] deals with Rattus norvegicus. In words: Amount of [125I]- remaining in blood 10 min after administration of 0 nmol of compound/ug of [125I]- LDL protein. The class given is ADME, organism-based. In outline:
(§2)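 Human LDL (d 1.019–1.063) was labeled with 125I. 20 μg LDL-protein was mixed with 0, 5 or 13 μg compound in water for 10 min at room temperature, then given iv to pentobarbital-anesthetized male rats. At 10 min, blood was taken by aortic puncture and the liver perfused via the portal vein (Ca2+-free Hanks, 14 mL/min, 8 min), then excised. Samples were γ-counted; results are % injected dose.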

Data set [5] has as its system Rattus norvegicus. Description: Amount of [125I]- remaining in blood 10 min after administration of 0.05 nmol of compound/ug of [125I]- LDL protein. Format: ADME, organism-based.
Data set [6] concerns Rattus norvegicus. In words: Amount of [125I]- remaining in blood 10 min after administration of 0.25 nmol of compound/ug of [125I]- LDL protein. Format: ADME, organism-based. In outline:
as §2

Data set [7] relates to Rattus norvegicus. Description: Amount of [125I]- remaining in blood 10 min after administration of 0.65 nmol of compound/ug of [125I]- LDL protein. Format: ADME, organism-based. In outline: as §2
The subject of data set [8] is Rattus norvegicus. Description: Amount of [125I]- remaining in blood 10 min after administration of 0.65 nmol of compound/ug of [125I]- LDL protein in rat preinjected with Glc-N-Ac 110 mg. Format: ADME, organism-based. The settings on record: in vivo. The essentials:
as §1

Data set [9] in a line: [125I]- uptake in liver after perfusion on administration of 0 nmol of compound/ug of [125I]- LDL protein. Format: ADME, tissue-based. Conditions: rat. In outline:
as §2

The nature of data set [10]: [125I]- uptake in liver after perfusion on administration of 0.05 nmol of compound/ug of [125I]- LDL protein. The class given is ADME, tissue-based. The settings on record: rat.
The nature of data set [11]: [125I]- uptake in liver after perfusion on administration of 0.25 nmol of compound/ug of [125I]- LDL protein. Format: ADME, tissue-based. Conditions: rat. In outline:
as §2

The nature of data set [12]: [125I]- uptake in liver after perfusion on administration of 0.65 nmol of compound/ug of [125I]- LDL protein. Conditions: rat. The class given is ADME, tissue-based. The essentials:
as §2

Data set [13] in a line: [125I]- uptake in liver after perfusion on administration of 0.65 nmol of compound/ug of [125I]- LDL protein in rats preinjected with Gal-N-Ac 110 mg. The class given is ADME, tissue-based. The settings on record: rat, in vivo. In outline:
as §1

Data set [14] is described as follows: [125I]- uptake in liver after perfusion on administration of 0.65 nmol of compound/ug of [125I]- LDL protein in rats preinjected with Glc-N-Ac 110 mg. Format: ADME, tissue-based. The settings on record: rat, in vivo. The essentials:
as §1

Data set [15] in a line: 14C uptake in liver after perfusion on administration of 0 mol of [14C]- sucrose containing liposomes with compound. The class given is ADME. Conditions: rat.
Data set [16] can be described thus: 14C uptake in liver after perfusion on administration of 0.1 mol of [14C]- sucrose containing liposomes with compound. Format: ADME. Conditions: rat.

Take `CC(C)CCC[C@@H](C)[C@H]1CC[C@H]2[C@@H]3CC=C4C[C@@H](OC(=O)CCC(=O)NCC(=O)NC(CO[C@@H]5O[C@H](CO)[C@H](O)[C@H](O)[C@H]5O)(CO[C@@H]5O[C@H](CO)[C@H](O)[C@H](O)[C@H]5O)CO[C@@H]5O[C@H](CO)[C@H](O)[C@H](O)[C@H]5O)CC[C@]4(C)[C@H]3CC[C@]12C`: the Activity is 94% in the data set on Rattus norvegicus [1]; 82% in the data set filed under Rattus norvegicus [2]; 48% in the data set filed under Rattus norvegicus [3]; 97% in the data set on Rattus norvegicus [4]; 96% with Rattus norvegicus [5]; 57% with Rattus norvegicus [6]. For the same molecule, the Activity in the data set with Rattus norvegicus [7] came to 23%; in the data set with Rattus norvegicus [8] it was 27%; in data set [9], 1.9%; in data set [10], 2%; in data set [11] it was 33%; in [12], 41%. The Activity turned out to be 3.2% in [13], 39% in [14], 3% in data set [15] and 48% in data set [16].
